Assay results published in ChEMBL document CHEMBL1128374, “Preparation and in vitro activities of ethers of [D-serine]8-cyclosporin” (J Med Chem, 1995).
In brackets after ≈: the same amount, converted by molar mass.

Tests used:
Type in all cases: functional
Mus musculus [1] = organism: Mus musculus; test: In vitro inhibition of interleukin-2 (IL-2) production induced by stimulating lymphocytes derived from mouse spleens with the […]; settings: Spleen
In short: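 Compounds added with concanavalin A to the primary culture; supernatants collected at 48 h. IL-2 content measured by growth of IL-2-dependent CTLL cells, read as tritiated thymidine incorporation after 48 h. IC50 determined, with cyclosporin A run in parallel.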

Mus musculus [2] = organism: Mus musculus; test: In vitro efficacy on humoral immune response by Mishell-Dutton assay (MD).
In short: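 Spleen lymphocytes from female OF1 mice (ca. 10 x 10^6) cultured 3 days with sheep erythrocytes (ca. 30 x 10^6) and test compound. Cells then plated on agar with fresh erythrocytes; plaques form by complement lysis. Read-out is the count of antibody-producing plaque-forming cells. Cyclosporin A run in parallel.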

Mus musculus [3] = organism: Mus musculus; test: In vitro efficacy to suppress lymphocyte proliferation as measured by the incorporation of a labeled precursor ([3H]- thymidine) into DNA in Mixed Lymphocyte reaction (MLR).
In short: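 Cells from spleens of female CBA mice aged 8–10 weeks (ca. 5 x 10^5). Compounds made up at 20 mg/mL in 9:1 (v/v) ethanol/Tween 80, then diluted in saline before adding to medium. Four concentrations per compound across 1.8–1000 ng/mL, in triplicate cultures. IC50 is the calculated concentration giving 50% inhibition of proliferation. Cyclosporin A run in parallel as control.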

IC50 (Mus musculus [1])	IC50 (Mus musculus [2])	Compound	IC50 (Mus musculus [3])
> 1 µg/mL	0.41 µg/mL (≈ 0.308 µM)	C/C=C/C[C@@H](C)[C@@H](O)[C@H]1C(=O)N[C@@H](CC)C(=O)N(C)CC(=O)N(C)[C@@H](CC(C)C)C(=O)N[C@@H](C(C)C)C(=O)N(C)[C@@H](CC(C)C)C(=O)N[C@@H](C)C(=O)N[C@H](COCC(=O)OC(C)(C)C)C(=O)N(C)[C@@H](CC(C)C)C(=O)N(C)[C@@H](CC(C)C)C(=O)N(C)[C@@H](C(C)C)C(=O)N1C	0.24 µg/mL (≈ 0.18 µM)
0.006 µg/mL (≈ 0.00475 µM)	0.018 µg/mL (≈ 0.0143 µM)	C/C=C/C[C@@H](C)[C@@H](O)[C@H]1C(=O)N[C@@H](CC)C(=O)N(C)CC(=O)N(C)[C@@H](CC(C)C)C(=O)N[C@@H](C(C)C)C(=O)N(C)[C@@H](CC(C)C)C(=O)N[C@@H](C)C(=O)N[C@H](COCCO)C(=O)N(C)[C@@H](CC(C)C)C(=O)N(C)[C@@H](CC(C)C)C(=O)N(C)[C@@H](C(C)C)C(=O)N1C [OXECLOSPORIN]	< 0.008 µg/mL
–	0.04 µg/mL (≈ 0.0301 µM)	C/C=C/C[C@@H](C)[C@@H](O)[C@H]1C(=O)N[C@@H](CC)C(=O)N(C)CC(=O)N(C)[C@@H](CC(C)C)C(=O)N[C@@H](C(C)C)C(=O)N(C)[C@@H](CC(C)C)C(=O)N[C@@H](C)C(=O)N[C@H](COC/C=C/COC(C)=O)C(=O)N(C)[C@@H](CC(C)C)C(=O)N(C)[C@@H](CC(C)C)C(=O)N(C)[C@@H](C(C)C)C(=O)N1C	0.04 µg/mL (≈ 0.0301 µM)
–	0.078 µg/mL (≈ 0.0572 µM)	C/C=C/C[C@@H](C)[C@@H](O)[C@H]1C(=O)N[C@@H](CC)C(=O)N(C)CC(=O)N(C)[C@@H](CC(C)C)C(=O)N[C@@H](C(C)C)C(=O)N(C)[C@@H](CC(C)C)C(=O)N[C@@H](C)C(=O)N[C@H](COCCOCC(=O)OC(C)C)C(=O)N(C)[C@@H](CC(C)C)C(=O)N(C)[C@@H](CC(C)C)C(=O)N(C)[C@@H](C(C)C)C(=O)N1C	0.05 µg/mL (≈ 0.0367 µM)
–	0.036 µg/mL (≈ 0.0279 µM)	C/C=C/C[C@@H](C)[C@@H](O)[C@H]1C(=O)N[C@@H](CC)C(=O)N(C)CC(=O)N(C)[C@@H](CC(C)C)C(=O)N[C@@H](C(C)C)C(=O)N(C)[C@@H](CC(C)C)C(=O)N[C@@H](C)C(=O)N[C@H](COC/C=C/CO)C(=O)N(C)[C@@H](CC(C)C)C(=O)N(C)[C@@H](CC(C)C)C(=O)N(C)[C@@H](C(C)C)C(=O)N1C	0.07 µg/mL (≈ 0.0543 µM)
0.024 µg/mL (≈ 0.0191 µM)	–	C/C=C/C[C@@H](C)[C@@H](O)[C@H]1C(=O)N[C@@H](CC)C(=O)N(C)CC(=O)N(C)[C@@H](CC(C)C)C(=O)N[C@@H](C(C)C)C(=O)N(C)[C@@H](CC(C)C)C(=O)N[C@@H](C)C(=O)N2CC(=O)OC[C@@H]2C(=O)N(C)[C@@H](CC(C)C)C(=O)N(C)[C@@H](CC(C)C)C(=O)N(C)[C@@H](C(C)C)C(=O)N1C	0.167 µg/mL (≈ 0.133 µM)
–	0.53 µg/mL (≈ 0.377 µM)	C/C=C/C[C@@H](C)[C@@H](O)[C@H]1C(=O)N[C@@H](CC)C(=O)N(C)CC(=O)N(C)[C@@H](CC(C)C)C(=O)N[C@@H](C(C)C)C(=O)N(C)[C@@H](CC(C)C)C(=O)N[C@@H](C)C(=O)N[C@H](COCCOCCOCC(=O)OC(C)C)C(=O)N(C)[C@@H](CC(C)C)C(=O)N(C)[C@@H](CC(C)C)C(=O)N(C)[C@@H](C(C)C)C(=O)N1C	0.35 µg/mL (≈ 0.249 µM)
0.003 µg/mL (≈ 0.00241 µM)	–	C/C=C/C[C@@H](C)[C@@H](O)[C@H]1C(=O)N[C@@H](CC)C(=O)N(C)CC(=O)N(C)[C@@H](CC(C)C)C(=O)N[C@@H](C(C)C)C(=O)N(C)[C@@H](CC(C)C)C(=O)N[C@@H](C)C(=O)N2CCOC[C@@H]2C(=O)N(C)[C@@H](CC(C)C)C(=O)N(C)[C@@H](CC(C)C)C(=O)N(C)[C@@H](C(C)C)C(=O)N1C	0.006 µg/mL (≈ 0.00482 µM)
–	0.023 µg/mL (≈ 0.0183 µM)	C/C=C/C[C@@H](C)[C@@H](O)[C@H]1C(=O)N[C@@H](CC)C(=O)N(C)CC(=O)N(C)[C@@H](CC(C)C)C(=O)N[C@@H](C(C)C)C(=O)N(C)[C@@H](CC(C)C)C(=O)N[C@@H](C)C(=O)N[C@H](COCC#N)C(=O)N(C)[C@@H](CC(C)C)C(=O)N(C)[C@@H](CC(C)C)C(=O)N(C)[C@@H](C(C)C)C(=O)N1C	0.01 µg/mL (≈ 0.00795 µM)
–	0.065 µg/mL (≈ 0.0504 µM)	C/C=C/C[C@@H](C)[C@@H](O)[C@H]1C(=O)N[C@@H](CC)C(=O)N(C)CC(=O)N(C)[C@@H](CC(C)C)C(=O)N[C@@H](C(C)C)C(=O)N(C)[C@@H](CC(C)C)C(=O)N[C@@H](C)C(=O)N[C@H](COCC(=O)OC)C(=O)N(C)[C@@H](CC(C)C)C(=O)N(C)[C@@H](CC(C)C)C(=O)N(C)[C@@H](C(C)C)C(=O)N1C	0.044 µg/mL (≈ 0.0341 µM)
–	0.009 µg/mL (≈ 0.00705 µM)	C/C=C/C[C@@H](C)[C@@H](O)[C@H]1C(=O)N[C@@H](CC)C(=O)N(C)CC(=O)N(C)[C@@H](CC(C)C)C(=O)N[C@@H](C(C)C)C(=O)N(C)[C@@H](CC(C)C)C(=O)N[C@@H](C)C(=O)N[C@H](COCCCO)C(=O)N(C)[C@@H](CC(C)C)C(=O)N(C)[C@@H](CC(C)C)C(=O)N(C)[C@@H](C(C)C)C(=O)N1C	0.02 µg/mL (≈ 0.0157 µM)
–	0.087 µg/mL (≈ 0.0676 µM)	C/C=C/C[C@@H](C)[C@@H](O)[C@H]1C(=O)N[C@@H](CC)C(=O)N(C)CC(=O)N(C)[C@@H](CC(C)C)C(=O)N[C@@H](C(C)C)C(=O)N(C)[C@@H](CC(C)C)C(=O)N[C@@H](C)C(=O)N[C@H](COCCN=[N+]=[N-])C(=O)N(C)[C@@H](CC(C)C)C(=O)N(C)[C@@H](CC(C)C)C(=O)N(C)[C@@H](C(C)C)C(=O)N1C	0.11 µg/mL (≈ 0.0854 µM)
0.014 µg/mL (≈ 0.00988 µM)	–	C/C=C/C[C@@H](C)[C@@H](O)[C@H]1C(=O)N[C@@H](CC)C(=O)N(C)CC(=O)N(C)[C@@H](CC(C)C)C(=O)N[C@@H](C(C)C)C(=O)N(C)[C@@H](CC(C)C)C(=O)N[C@@H](C)C(=O)N[C@H](COCCOS(=O)(=O)c2ccc(C)cc2)C(=O)N(C)[C@@H](CC(C)C)C(=O)N(C)[C@@H](CC(C)C)C(=O)N(C)[C@@H](C(C)C)C(=O)N1C	0.05 µg/mL (≈ 0.0353 µM)
0.01 µg/mL	–	C/C=C/C[C@@H](C)[C@@H](O)[C@H]1C(=O)N[C@@H](CC)C(=O)N(C)CC(=O)N(C)[C@@H](CC(C)C)C(=O)N[C@@H](C(C)C)C(=O)N(C)[C@@H](CC(C)C)C(=O)N[C@@H](C)C(=O)N2CC(OCC)OC[C@@H]2C(=O)N(C)[C@@H](CC(C)C)C(=O)N(C)[C@@H](CC(C)C)C(=O)N(C)[C@@H](C(C)C)C(=O)N1C (mixture of isomers)	0.04 µg/mL
0.012 µg/mL (≈ 0.00944 µM)	–	C=C1COC[C@@H]2C(=O)N(C)[C@@H](CC(C)C)C(=O)N(C)[C@@H](CC(C)C)C(=O)N(C)[C@@H](C(C)C)C(=O)N(C)[C@@H]([C@H](O)[C@H](C)C/C=C/C)C(=O)N[C@@H](CC)C(=O)N(C)CC(=O)N(C)[C@@H](CC(C)C)C(=O)N[C@@H](C(C)C)C(=O)N(C)[C@@H](CC(C)C)C(=O)N[C@@H](C)C(=O)N2C1	0.036 µg/mL (≈ 0.0283 µM)
–	0.21 µg/mL (≈ 0.158 µM)	C/C=C/C[C@@H](C)[C@@H](O)[C@H]1C(=O)N[C@@H](CC)C(=O)N(C)CC(=O)N(C)[C@@H](CC(C)C)C(=O)N[C@@H](C(C)C)C(=O)N(C)[C@@H](CC(C)C)C(=O)N[C@@H](C)C(=O)N[C@H](COCCC2OCCCO2)C(=O)N(C)[C@@H](CC(C)C)C(=O)N(C)[C@@H](CC(C)C)C(=O)N(C)[C@@H](C(C)C)C(=O)N1C	0.12 µg/mL (≈ 0.09 µM)
–	0.1 µg/mL (≈ 0.074 µM)	C/C=C/C[C@@H](C)[C@@H](O)[C@H]1C(=O)N[C@@H](CC)C(=O)N(C)CC(=O)N(C)[C@@H](CC(C)C)C(=O)N[C@@H](C(C)C)C(=O)N(C)[C@@H](CC(C)C)C(=O)N[C@@H](C)C(=O)N[C@H](COCCOCCOCCO)C(=O)N(C)[C@@H](CC(C)C)C(=O)N(C)[C@@H](CC(C)C)C(=O)N(C)[C@@H](C(C)C)C(=O)N1C	0.47 µg/mL (≈ 0.348 µM)
–	–	C/C=C/C[C@@H](C)[C@@H](O)[C@H]1C(=O)N[C@@H](CC)C(=O)N(C)CC(=O)N(C)[C@@H](CC(C)C)C(=O)N[C@@H](C(C)C)C(=O)N(C)[C@@H](CC(C)C)C(=O)N[C@@H](C)C(=O)N2COC[C@@H]2C(=O)N(C)[C@@H](CC(C)C)C(=O)N(C)[C@@H](CC(C)C)C(=O)N(C)[C@@H](C(C)C)C(=O)N1C	0.118 µg/mL (≈ 0.0959 µM)
–	0.09 µg/mL (≈ 0.0697 µM)	C/C=C/C[C@@H](C)[C@@H](O)[C@H]1C(=O)N[C@@H](CC)C(=O)N(C)CC(=O)N(C)[C@@H](CC(C)C)C(=O)N[C@@H](C(C)C)C(=O)N(C)[C@@H](CC(C)C)C(=O)N[C@@H](C)C(=O)N[C@H](COCCCCO)C(=O)N(C)[C@@H](CC(C)C)C(=O)N(C)[C@@H](CC(C)C)C(=O)N(C)[C@@H](C(C)C)C(=O)N1C	0.094 µg/mL (≈ 0.0728 µM)
–	0.725 µg/mL (≈ 0.55 µM)	C/C=C/C[C@@H](C)[C@@H](O)[C@H]1C(=O)N[C@@H](CC)C(=O)N(C)CC(=O)N(C)[C@@H](CC(C)C)C(=O)N[C@@H](C(C)C)C(=O)N(C)[C@@H](CC(C)C)C(=O)N[C@@H](C)C(=O)N[C@H](COCC(=O)OC(C)C)C(=O)N(C)[C@@H](CC(C)C)C(=O)N(C)[C@@H](CC(C)C)C(=O)N(C)[C@@H](C(C)C)C(=O)N1C	0.1 µg/mL (≈ 0.0758 µM)
–	–	C/C=C/C[C@@H](C)[C@@H](O)[C@H]1C(=O)N[C@@H](CC)C(=O)N(C)CC(=O)N(C)[C@@H](CC(C)C)C(=O)N[C@@H](C(C)C)C(=O)N(C)[C@@H](CC(C)C)C(=O)N[C@@H](C)C(=O)N2CCCC[C@@H]2C(=O)N(C)[C@@H](CC(C)C)C(=O)N(C)[C@@H](CC(C)C)C(=O)N(C)[C@@H](C(C)C)C(=O)N1C	0.029 µg/mL (≈ 0.0233 µM)
–	0.078 µg/mL (≈ 0.0604 µM)	C/C=C/C[C@@H](C)[C@@H](O)[C@H]1C(=O)N[C@@H](CC)C(=O)N(C)CC(=O)N(C)[C@@H](CC(C)C)C(=O)N[C@@H](C(C)C)C(=O)N(C)[C@@H](CC(C)C)C(=O)N[C@@H](C)C(=O)N[C@H](COCC(C)(C)O)C(=O)N(C)[C@@H](CC(C)C)C(=O)N(C)[C@@H](CC(C)C)C(=O)N(C)[C@@H](C(C)C)C(=O)N1C	0.05 µg/mL (≈ 0.0387 µM)
–	0.24 µg/mL (≈ 0.178 µM)	C/C=C/C[C@@H](C)[C@@H](O)[C@H]1C(=O)N[C@@H](CC)C(=O)N(C)CC(=O)N(C)[C@@H](CC(C)C)C(=O)N[C@@H](C(C)C)C(=O)N(C)[C@@H](CC(C)C)C(=O)N[C@@H](C)C(=O)N[C@H](COC/C=C/CBr)C(=O)N(C)[C@@H](CC(C)C)C(=O)N(C)[C@@H](CC(C)C)C(=O)N(C)[C@@H](C(C)C)C(=O)N1C	0.09 µg/mL (≈ 0.0666 µM)
